Measurements taken from publication PMC12391519 (Scientific Reports, 2025).

How the values were obtained:
[1] = Total serum TEIC trough concentration by HPLC in patients on TEIC therapy; assay type: in vivo, human
Method in brief: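 Trough serum was drawn before dosing (days 3–4 of loading, day 7 onward of maintenance), centrifuged 1,800 g for 15 min at 25 °C and stored at –30 °C. It got primidone internal standard, acetonitrile deproteinisation and 0.1 M HCl/chloroform cleanup. HPLC-UV ran at 215 nm on a C18 column at 35 °C with a 10 mM phosphate pH 3.0/acetonitrile gradient at 1.0 mL/min. Calibrators were in commercial human serum; groups were compared by Mann–Whitney U.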

[2] = Free serum TEIC trough concentration by ultrafiltration followed by HPLC; assay type: in vivo, human
Method in brief: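 Trough serum (1 mL) was ultrafiltered through a 30 kDa cutoff filter. The filtrate got primidone internal standard, acetonitrile deproteinisation and 0.1 M HCl/chloroform cleanup, then C18 HPLC-UV at 215 nm; calibrators were in ultrafiltered human serum. Response was […] CRP decrease plus ≥0.3 °C fever reduction for two consecutive days within 96 h. Adverse events were renal or hepatic dysfunction. Groups were compared by Mann–Whitney U.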

serum albumin = assay: Free TEIC percentage; assay type: in vitro ADME, human; conditions: patient serum, HPLC-UV
Method in brief: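 Free percentage is free/total trough TEIC, both measured by HPLC-UV at 215 nm; free drug was taken after 30 kDa ultrafiltration of serum. Samples were drawn before dosing on days 3–4 (loading: five doses, median 13 mg/kg every 12 h) or from day 7 (maintenance: median 7.8 mg/kg once daily). Relation to albumin was assessed by Spearman rank correlation.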

[3] = Adverse events during TEIC therapy; assay type: in vivo, human; conditions: ROC analysis, n = 41
Method in brief: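 Renal dysfunction was a serum creatinine rise of ≥0.3 mg/dL within 48 h, or ≥1.5-times baseline within seven days, of TEIC administration. Hepatic dysfunction was AST or ALT outside the normal limit of ≤30 IU/L (CTCAE v5.0). ROC analysis used measured free trough TEIC (ultrafiltration, HPLC-UV). The cutoff was the point where sensitivity and specificity, plotted against free concentration, gave the best result.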

albumin = conditions: cited from earlier work
[4] = cited from earlier work

Teicoplanin
Trough total concentration, loading dose period, median ([1]; loading dose period (days 3–4, median dose 13 mg/kg every 12 h), serum, HPLC-UV): 24.3 µg/mL
Trough total concentration, maintenance dose period, median ([1]; maintenance dose period (day 7 onward, median dose 7.8 mg/kg once daily), serum, HPLC-UV): 26.2 µg/mL
Total serum TEIC concentration, patients with adverse events, median ([1]; n = 7): 36.1 µg/mL
Total serum TEIC concentration, patients without effective response, median ([1]; n = 7): 21.1 µg/mL
Total serum TEIC concentration, patients with effective response, median ([1]; n = 17): 24.8 µg/mL
Total serum TEIC concentration, patients without adverse events, median ([1]; n = 34): 30.1 µg/mL
Free serum TEIC concentration, single patient with adverse events ([2]; another patient, total serum TEIC < 40 μg/mL, adverse events noted): 6.31 µg/mL
Trough free concentration, loading dose period, median ([2]; loading dose period, ultrafiltration 30 kDa, HPLC-UV, median): 1.50 µg/mL
Trough free concentration, maintenance dose period, median ([2]; maintenance dose period, ultrafiltration 30 kDa, HPLC-UV, median): 1.65 µg/mL
Free serum TEIC concentration, patients with adverse events, median ([2]; n = 7, median): 2.60 µg/mL
Free serum TEIC concentration, patients without effective response, median ([2]; n = 7, median): 1.26 µg/mL
Free serum TEIC concentration, patients with effective response, median ([2]; n = 17, median): 1.50 µg/mL
Free serum TEIC concentration, patients without adverse events, median ([2]; n = 34, median): 1.35 µg/mL
Free serum TEIC concentration, single patient with efficacy ([2]; one of the 17 patients who showed efficacy, total serum TEIC < 15 µg/mL): 1.67 µg/mL
Free serum TEIC concentration, single patient with high total concentration ([2]; one patient, total serum TEIC > 40 μg/mL): 1.78 µg/mL
Free teicoplanin percentage, median (serum albumin; all samples, ultrafiltration 30 kDa, free/total): 6.3%
Free teicoplanin percentage, loading dose period, median (serum albumin; loading dose period, ultrafiltration): 6.2%
Free teicoplanin percentage, maintenance dose period, median (serum albumin; maintenance dose period, ultrafiltration): 6.3%
Cutoff value of free serum TEIC concentration for occurrence of adverse events [3]: 2.07 µg/mL
nKa (binding sites per albumin molecule × association constant) (albumin; analysis of Yano et al.): 1.78 (g/dL)^−1
Protein-binding rate used by Byrne et al. (albumin): 90–95%
Protein-binding rate (albumin; in humans, serum albumin): ≥ 90%
Cutoff of mean free serum TEIC concentration associated with renal dysfunction ([4]; Sugiyama et al.): 4.2 µg/mL
Effective total serum TEIC trough concentrations in clinical settings [4]: 15 to 40 µg/mL
Effective total serum TEIC trough concentrations, complicated infections [4]: 20 to 40 µg/mL
Effective total serum TEIC trough concentrations, uncomplicated infections [4]: 15 to 30 µg/mL
TEIC concentration causing renal dysfunction [4]: > 60 µg/mL
